Screens: PubChem, Sanford-Burnham Center for Chemical Genomics
This is a sample that favours compounds with a hit; in the whole collection about 2.5% have one here.
SENP7 inh – SENP7 protease inhibitors, primary screen, biochemical, luminescence, uHTS | recombinant SENP7, Z-RLRGG-aminoluciferin luminescence, 40 min | inhibition, % at 5 µM | actives 1.5% (n = 330,000) | AID 434973, 2010;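 active means inhibition above about 50% at the single test dose, limit read from the data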
Target sequence (Q9BQF6 706-1050 limits assumed): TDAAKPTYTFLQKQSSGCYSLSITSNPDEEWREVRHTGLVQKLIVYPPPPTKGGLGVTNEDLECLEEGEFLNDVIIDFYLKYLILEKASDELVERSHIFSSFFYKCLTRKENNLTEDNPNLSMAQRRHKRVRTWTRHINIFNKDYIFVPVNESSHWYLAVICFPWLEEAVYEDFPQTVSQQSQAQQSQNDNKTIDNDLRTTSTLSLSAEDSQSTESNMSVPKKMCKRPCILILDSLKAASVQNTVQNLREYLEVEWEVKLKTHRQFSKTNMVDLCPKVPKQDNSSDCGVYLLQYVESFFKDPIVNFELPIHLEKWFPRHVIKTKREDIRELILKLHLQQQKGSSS
SENP1 inh – human SENP1 catalytic domain inhibitors, primary screen, biochemical, FRET, uHTS. Sentrin-specific protease 1 (Homo sapiens), Q9P0U3. recombinant SENP1 catalytic domain, CyPet-SUMO1-YPet FRET cleavage. inhibition, % at 10 µM. actives 0.21% (n = 360,000);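 active means inhibition at least 30% at 10 µM, raw YFP signal under a set limit, fluorescence ratio 0.5 to 1.5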
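Test system: hSENP1 catalytic domain, recombinant; Amount: 20 pM final SENP1 enzyme; Medium: Tris pH 8 buffer plus EDTA, NaCl, BME, BSA, NP40, catalase; Schedule: 50 min enzyme reaction, room temperature, light-protected; Technique: FRET fluorescence in CFP and YFP emission channels; Controls: no-enzyme wells low, DMSO-plus-enzyme wells high control.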
SENP8 block-1 – SENP8 protease inhibitors, primary screen, biochemical, luminescence; actives 1.2% (n = 330,000); purified SENP8, Z-RLRGG-aminoluciferin cleavage; AID 2540, 2010; inhibition, % at 10 µM; Sentrin-specific protease 8 (Homo sapiens), Q96LD8; in the data active means inhibition above about 50%
Target sequence (Q96LD8 whole entry, looked up): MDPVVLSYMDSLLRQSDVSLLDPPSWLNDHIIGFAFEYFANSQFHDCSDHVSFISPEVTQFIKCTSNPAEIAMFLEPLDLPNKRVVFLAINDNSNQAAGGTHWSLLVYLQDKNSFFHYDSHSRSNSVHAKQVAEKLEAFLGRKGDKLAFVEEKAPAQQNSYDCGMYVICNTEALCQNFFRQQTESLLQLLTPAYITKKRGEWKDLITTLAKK
SENP8 block-2 – human SENP8 protease inhibitors, primary screen, biochemical, fluorescence, Nedd8 protein substrate, uHTS. Sentrin-specific protease 8 (Homo sapiens), Q96LD8. recombinant SENP8. inhibition, % at 20 µM. actives 0.64% (n = 360,000). AID 602440, 2012; in the data active means inhibition mostly above about 40%, no sharp cut-off; inactive means mostly below about 27%
SENP6 block – SENP6 protease inhibitors, primary screen, biochemical, luminescence, uHTS | Sentrin-specific protease 6 (Homo sapiens), Q9GZR1 | Recombinant SENP6 catalytic domain, aminoluciferin luminescence | inhibition, % at 10 µM | actives 1.8% (n = 330,000) | AID 2599, 2010;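 active means inhibition above about 50% at the single tested dose, limit read from the data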
Numbers stand for hits; . = inactive; / = no result given.

SMILES	SENP7 inh	SENP1 inh	SENP8 block-1	SENP8 block-2	SENP6 block
O=C(c1ccccc1)C(Cc1ccccc1)N1CCOCC1 (stereo unspecified)	/	.	/	.	/
O=c1oc2ccccc2c(O)c1C(c1ccc([N+](=O)[O-])cc1)c1c(O)c2ccccc2oc1=O	/	.	/	.	/
O=C1CC=C2C3CC4N(CCC45c4cc(O)c(O)cc4N1C25)CC3=CCBr (stereo unspecified)	/	.	/	59.3	/
CCCC(=O)NC1=C(N2CC2)C(=O)C(NC(=O)CCC)=C(N2CC2)C1=O	/	.	/	66.0	/
CNC(=S)N(C)CCc1cc2c(c(OC)c1C=C1C(=O)NC(=O)NC1=O)OCO2	.	.	.	.	.
O=C(O)CC1OCC=C2CN3CCC45C6=CC(=O)C(=O)C([N+](=O)[O-])=C6NC4C1C2CC35 (stereo unspecified)	/	.	/	111.7	/
CCOC(=O)CNC(=O)N1Cc2ccccc2-n2nncc2C1	/	.	/	.	/
CC(=O)NC1=C(N2CC2C)C(=O)C(NC(C)=O)=C(N2CC2C)C1=O (stereo unspecified)	/	.	/	64.9	/
C[C@]12CC[C@H]3[C@@H](CCC4=CC(=O)CC[C@@H]43)[C@@H]1CC[C@@H]2O	.	.	.	.	.
COC(=O)C1=C(C(=O)OC)SC2(S1)C(C(=O)OC)=C(C(=O)OC)Sc1c2ssc1=O	/	.	/	42.8	/
CCCCn1nnnc1C(c1ccnc2ccccc12)N1CCC2(CC1)C(=O)NCN2c1ccccc1 (stereo unspecified)	/	.	/	.	/
CCC(CO)NC(=O)C1C=C2c3cccc4[nH]cc(c34)CC2N(C)C1 (stereo unspecified)	.	.	.	.	.
CC1Oc2cc3c(-c4c(O)cc(O)c5c(O)c6c(cc45)OC(C)C(C)C6=O)c(O)cc(O)c3c(O)c2C(=O)C1C (stereo unspecified)	.	65.2	.	89.1	.
CCN(CC)C1=NC(=[N+](CC)CC)c2ccccc21	.	.	.	.	.
Cc1nc2c(=O)n(C)c(=O)nc-2n(C)n1	96.0	48.8	96.4	131.7	86.9
CC(=O)Nc1ccccc1C(=O)OCC(=O)c1ccc2ccccc2c1	.	.	.	.	.
CCN1/C(=C/C=C/C2=[N+](CC)c3ccccc3C2(C)C)C(C)(C)c2ccccc21	/	76.5	/	41.2	/
CNc1ccc2nc3ccccc3[n+](C)c2c1	.	.	.	71.8	66.2
Cc1c(CCN)ccc2c1[nH]c1ccccc12	.	.	.	.	.
Nc1ccccc1C(=O)OCC(=O)c1ccc2c(c1)OCCO2	98.5	.	94.8	.	95.4
C/C(CC(c1ccccc1)c1c(O)c2ccccc2oc1=O)=N\Nc1ccc([N+](=O)[O-])cc1[N+](=O)[O-] (stereo unspecified)	.	.	.	.	94.6
CCN(CC)c1ccc(N=Cc2c(O)n(Cc3ccco3)c(=O)[nH]c2=O)cc1	.	.	.	.	.
Fc1cccc(-c2ccc3c(c2)CN(c2cccc(Cl)c2)Cc2cnnn2-3)c1	/	.	/	.	/
Clc1ccc(CCC(Cn2ccnc2)Sc2c(Cl)cccc2Cl)cc1 (stereo unspecified)	.	.	.	.	.
CCn1nc(-c2ccccc2)nc2c(=O)n(C)c(=O)nc1-2	96.2	.	91.8	.	88.9
SMILES	SENP7 inh	SENP1 inh	SENP8 block-1	SENP8 block-2	SENP6 block
CNC(=O)Oc1ccc(-c2cn3cc(C)ccc3n2)cc1	79.3	.	66.6	.	81.0
C=CCN1C(=O)NC(=O)/C(=C/c2c(CCN(C)C(=O)c3ccccc3)cc3c(c2OC)OCO3)C1=O	.	.	.	54.1	.
Cc1cc(N(CCCl)CCCl)ccc1C=Cc1ccncn1	/	.	/	.	/
O=C(Nc1ccccc1)N1CC2CC(C1)c1cccc(=O)n1C2 (stereo unspecified)	.	.	.	.	.
Cc1cc(C=C2C(=O)NC(=O)NC2=O)c(C)n1-c1ccc2c(c1)OCO2	.	.	.	.	.
CCN(CCO)c1ccc(N=Cc2c(O)n(C)c(=S)[nH]c2=O)cc1	54.3	.	.	55.3	.
C[C@]12CC[C@@H]3c4ccc(O)c(O)c4CC[C@H]3[C@@H]1CC[C@@H]2O	.	.	.	45.1	.
O=[N+]([O-])c1ccc(N(CCO)CCO)c2c1no[n+]2[O-]	/	.	/	51.4	/
C1=C(CCNCc2ccccc2)CCCC1	.	.	.	.	.
O=C1C(=O)c2ccccc2-c2ccccc21	97.1	.	93.2	108.0	97.0
C=CCC1(Cc2ccsc2)C(=O)NC(=O)NC1=O	/	.	/	.	/
CN1/C(=C\C=C\C2=[N+](C)c3ccc4ccccc4c3C2(C)C)C(C)(C)c2ccccc21	.	/	.	/	58.9
CN1CCN(c2ccc([N+](=O)[O-])c3no[n+]([O-])c23)CC1	/	83.7	/	69.2	/
c1cncc(C2Nc3cccc4cccc(c34)N2)c1	.	.	.	52.3	.
O=C(CCC(=O)N1C[C@H]2C[C@@H](C1)c1cccc(=O)n1C2)NCc1ccccc1	.	.	.	.	.
O=C1C(=O)c2cccc3cccc1c23	.	.	.	.	.
CC(C)C[C@H]1C(=O)N2CCC[C@H]2[C@]2(O)O[C@](NC(=O)[C@@H]3C=C4c5cccc6[nH]cc(c56)C[C@H]4N(C)C3)(C(C)C)C(=O)N12	.	.	.	.	51.1
C[n+]1c2ccccc2nc2ccc(NCCO)cc21	.	.	71.4	89.8	81.2
O=C1CC=C2C3CC4N(CCC45c4ccccc4N1C25)CC3=CCO (stereo unspecified)	/	.	/	.	/
COc1cc(O)c(C(=O)O)c(-c2cc(O)c(O)cc2C)c1	.	.	.	65.8	.
OCCNc1c2c(nc3ccccc13)CCCC2	.	.	.	.	.
CCCCCCCCn1sccc1=O	.	.	.	.	.
CN1CC2([N+](=O)[O-])CC=C(Cl)C([N+](=O)[O-])(C1)C2 (stereo unspecified)	.	.	.	.	.
Cc1ccccc1-[n+]1c(-c2ccccc2)cc(-c2ccccc2)cc1-c1ccccc1	.	.	.	.	.
COc1ccc(CN2Cc3cc(N4CCCCC4)ccc3-n3nncc3C2)cc1	/	.	/	.	/
CN(C)C(=O)Oc1ccc2c(c1)O/C(=C\c1cccc(Cl)c1)C2=O	.	.	.	.	.
COC(=O)C1C=C2c3cccc4[nH]cc(c34)CC2N(C)C1 (stereo unspecified)	.	/	.	/	54.1
Nc1c(C(=O)NC2CCCC2)c2nc3ccccc3nc2n1CC1CCCO1 (stereo unspecified)	90.4	.	93.1	.	92.1
COc1ccc(NC2Oc3cc4c(cc3C(c3cc(OC)c(OC)c(OC)c3)C2C)OCO4)cc1 (stereo unspecified)	/	.	/	52.4	/
